Test results: ChEMBL document CHEMBL4043282, “Discovery of the First Potent, Selective, and Orally Bioavailable Signal Peptide Peptidase-Like 2a (SPPL2a) Inhibitor Displaying Pronounced Immunomodulatory Effects In Vivo” (J Med Chem, 2018)
pIC50: −log10 of the molar value. Values after ≈ are worked out from the molar mass of the structure shown. Active and inactive are the calls of the source. No cut-off for these calls is given here.

What was measured:
[1] = Equilibrium solubility of the compound at pH 6.8 after 24 hrs by saturation shake flask based UV-HPLC method; type: physicochemical; details: buffer
Mus musculus [2] = assay: In vivo inhibition of SPPL2a in mouse assessed as accumulation of CD74/p8 in splenocyte lysate at 150 mg/kg administered via oral gavage as single dose measured 16 hrs post dose by Western blot method; type: functional, organism-based
Summary of the method: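 Mice gavaged in 0.5% MC:0.5% Tween or PEG:D5W 3:1. Spleens dissociated, red cells lysed with ACK, 1 × 10^6 cells lysed with protease inhibitors; 18 μg lysate on 10% gel, blotted, CD74 full length and p8 detected with rat anti-mouse CD74 In-1 and Alexa488 anti-rat IgG, LiCor scan; p8/full-length ratio expressed as percent of reference compound ratio.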

[3] = biological target: T1, Signal peptide peptidase-like 2A (Mus musculus, UniProt Q9JJF9); assay: Inhibition of SPPL2a in mouse whole blood assessed as increase in CD74/p8 accumulation after 5.5 hrs by Western bot method
T1 sequence (Q9JJF9 whole entry): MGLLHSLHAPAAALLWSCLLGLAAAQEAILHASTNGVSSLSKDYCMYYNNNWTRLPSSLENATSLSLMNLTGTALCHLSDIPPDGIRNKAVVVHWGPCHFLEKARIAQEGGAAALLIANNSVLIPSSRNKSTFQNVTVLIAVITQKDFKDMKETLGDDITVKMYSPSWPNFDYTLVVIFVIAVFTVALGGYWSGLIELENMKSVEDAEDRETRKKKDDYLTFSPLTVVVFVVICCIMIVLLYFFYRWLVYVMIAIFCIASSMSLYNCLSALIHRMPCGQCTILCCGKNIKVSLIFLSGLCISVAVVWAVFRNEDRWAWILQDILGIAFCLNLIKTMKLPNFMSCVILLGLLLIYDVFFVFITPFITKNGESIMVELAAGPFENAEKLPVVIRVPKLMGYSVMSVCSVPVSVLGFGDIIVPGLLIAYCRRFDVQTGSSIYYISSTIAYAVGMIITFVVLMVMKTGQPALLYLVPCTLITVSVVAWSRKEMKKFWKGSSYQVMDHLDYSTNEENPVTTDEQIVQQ
Summary of the method: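 Mouse whole blood (200 μL) with compound from 20× stock, 0.5% DMSO final, 5.5 h at 37 °C, 5% CO2 with rotation. RBC lysis, washes, lysis in Tris pH 6.8/Triton/deoxycholate buffer; Western blot with rat anti-mouse CD74 (In-1); p8 band intensity normalized to CD74 full-length/β-actin for dose response.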

[4] = Volume of distribution at steady state in Balb/c mouse at 5 mg/kg, iv by LC/MS/MS analysis; type: ADME, organism-based; details: in vivo, read-out: Vdss
Mus musculus [5] = assay: In vivo inhibition of SPPL2a in mouse assessed as increase in CD74/p8 accumulation in splenocytes at 10 to 100 mg/kg, po administered as single dose measured after 4 hrs by Western blot method; type: functional, organism-based
[6] = Total plasma concentration in mouse at 30 mg/kg, po administered as single dose after 4 hrs by LC/MS/MS analysis; type: ADME, organism-based
[7] = biological target: T2, Signal peptide peptidase-like 2A (Mus musculus) (UniProt Q9JJF9); details: 2 uM
T2 sequence (whole entry): T1 sequence (Q9JJF9 whole entry)

[8] = biological target: T3, Signal peptide peptidase-like 2B (Homo sapiens, UniProt Q8TCT7); assay: Inhibition of human SPPL2b expressed in human U2OS cells using EGFP-labeled TNFalpha (1 to 76 residues) NTF as substrate after 24 hrs by Hoechst staining based high content imaging assay; type: cell-based
T3 sequence (Q8TCT7 whole entry): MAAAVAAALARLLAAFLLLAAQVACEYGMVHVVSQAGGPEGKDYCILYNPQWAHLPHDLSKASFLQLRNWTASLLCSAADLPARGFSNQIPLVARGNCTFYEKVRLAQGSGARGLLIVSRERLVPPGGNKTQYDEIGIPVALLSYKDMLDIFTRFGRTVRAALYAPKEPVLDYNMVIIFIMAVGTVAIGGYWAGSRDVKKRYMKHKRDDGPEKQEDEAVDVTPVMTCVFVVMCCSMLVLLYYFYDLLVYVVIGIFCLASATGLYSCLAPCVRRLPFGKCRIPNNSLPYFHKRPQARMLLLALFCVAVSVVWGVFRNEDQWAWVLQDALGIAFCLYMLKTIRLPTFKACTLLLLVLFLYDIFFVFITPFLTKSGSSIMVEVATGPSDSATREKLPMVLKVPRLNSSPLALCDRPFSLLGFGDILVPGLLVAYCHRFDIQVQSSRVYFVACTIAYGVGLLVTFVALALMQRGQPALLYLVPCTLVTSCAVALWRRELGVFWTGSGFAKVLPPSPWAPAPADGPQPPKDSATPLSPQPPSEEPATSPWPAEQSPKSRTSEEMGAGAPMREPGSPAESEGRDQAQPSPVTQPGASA
Summary of the method: (§1)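 Stable U-2 OS lines expressing human SPPL2a, SPPL2b or SPP constitutively (mouse SPPL2a line analogous, mouse TNFα(aa1-77)-NTF-EGFP-NLS) with doxycycline-inducible EGFP substrate. 3000 cells/well, 3−4 h, then 11-point inhibitor 100 μM to 1 nM, 0.9% DMSO, 5 μg/mL doxycycline, 24 h 37 °C. PFA fixed, Hoechst nuclei; nuclear minus cytoplasmic EGFP intensity; inhibition vs 0.5 μM reference and DMSO; IC50 by nonlinear regression.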

[9] = biological target: T1, Signal peptide peptidase-like 2A; assay: Inhibition of mouse SPPL2a expressed in human U2OS cells using EGFP-labeled TNFalpha (1 to 77 residues) NLS as substrate after 24 hrs by Hoechst staining based high content imaging assay; type: cell-based; summary of the method: as §1
[10] = Total concentration in Lewis rat blood at 10 mg/kg, po bid after 24 hrs by LC/MS/MS analysis; type: ADME, organism-based; details: read-out: Drug uptake
Rattus norvegicus = assay: Dose normalized AUC in Wistar rat at 10 mg/kg, po bid by LC/MS/MS analysis; type: ADME, organism-based; details: in vivo
[11] = Inhibition of human SPP expressed in human U2OS cells using EGFP-labeled EnvSigSeq-SEAP as substrate after 24 hrs by Hoechst staining based high content imaging assay; type: cell-based; summary of the method: as §1
[12] = biological target: T2, Signal peptide peptidase-like 2A (Mus musculus); details: 2 uM; remark: listed apart in the source
Plasma [13] = assay: Cmin in mouse plasma at 10 mg/kg, po bid administered at 8 and 16 hrs dosing interval between first and second dose respectively for 11 days measured predose on day 12 by LC/MS/MS analysis; type: ADME, organism-based; details: in vivo, read-out: Cmin
Summary of the method: (§2)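 Mice gavaged bid in 0.5% MC:0.5% Tween or PEG:D5W 3:1; trough sample taken before the morning dose; 50 μL retro-orbital blood into LiHep tubes, kept on ice, plasma separated at 2823g for 5 min, stored at −20 °C until analysis.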

[14] = Drug uptake in Lewis rat spleen at 3 mg/kg, po bid after 24 hrs by LC/MS/MS analysis; type: ADME, organism-based; details: read-out: Drug uptake
[15] = Drug uptake in Lewis rat spleen at 10 mg/kg, po bid after 24 hrs by LC/MS/MS analysis; type: ADME, organism-based; details: read-out: Drug uptake
Plasma [16] = assay: Cmin in mouse plasma at 3 mg/kg, po bid administered at 8 and 16 hrs dosing interval between first and second dose respectively for 11 days measured predose on day 12 by LC/MS/MS analysis; type: ADME, organism-based; details: in vivo, read-out: Cmin; summary of the method: as §2

| solubility thermodynamic at 24 h [1] [µM] | pIC50 [3] | Vd [4] [L/kg] | concentration at 4 h [6] [nM] | inhibition [7] | pIC50 [8] | pIC50 [9] | concentration at 24 h [10] [nM] | AUC/dose (Rattus norvegicus) [nM·h] | pIC50 [11] | inhibition [12] [%] | concentration (Plasma [13]) [nM] | concentration at 24 h [14] [nM] | concentration at 24 h [15] [nM] | concentration (Plasma [16]) [nM] | Compound | inhibition (Mus musculus [2]) | Activity (Mus musculus [5]) |
| --- | --- | --- | --- | --- | --- | --- | --- | --- | --- | --- | --- | --- | --- | --- | --- | --- | --- |
| 263 (≈ 111 µg/mL) | 6.26 | 1.2 | 500 | – | – | – | – | – | – | – | – | – | – | – | Cc1ccccc1NC(=O)C[C@@H](C)C(=O)N[C@@H]1C(=O)N2CCCN2Cc2ccccc21 | Active | Active |
| – | – | – | – | inactive | 6.37 | 6.74 | 1390 | 8787 | 5.43 | 50 | 66 | 860 | 2400 | 16 | Cc1ncc(F)cc1NC(=O)C[C@H](C(=O)N[C@@H]1C(=O)N2CC3(CC3)CN2C(=O)c2ccccc21)C1CC1 | – | – |
